Laboratory results published in article PMC4090943 (Bioorganic & medicinal chemistry letters, 2014).

Assays:
rat mGlu5 = rat mGlu5 (Rattus norvegicus, UniProt P31424); test: Calcium mobilization mGlu5 assay; format: cell-based; conditions: HEK293A cells expressing rat mGlu5; EC80 glutamate; average of n ≥ 3
marble burying [1] = test: Mouse marble burying model of anxiety; format: in vivo; conditions: mice, IP, 15 minute pretreatment; P < 0.05 vs. vehicle, Dunnett's test
How it was run: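 Naïve mice given the test compound IP, with a vehicle control group, and then placed with glass marbles in deep bedding. The read-out was the number of marbles buried. n = 7-8 per dose. Each dose group was compared with the vehicle group by Dunnett's test (P < 0.05).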

[2] = Rat PO tissue distribution study; format: in vivo, male Sprague-Dawley rats; conditions: rat PO 10 mg/kg, 60 min
How it was run: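 Male Sprague-Dawley rats (n=2 per time point) received a single 10 mg/kg oral dose in 10% Tween 80 in 0.5% MC. At 60 min they were euthanized and decapitated, and blood, hepatic portal vein and brain were collected. After protein precipitation, plasma and brain homogenate supernatants were analysed by LC-MS/MS.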

the other seven mGlus = test: Cell based functional mGlu selectivity assays; conditions: 10μM
[3] = tested on: 68 clinically relevant GPCRs, ion channels, kinases, and transporters; test: LeadProfilingScreen radioligand binding assay panel; conditions: 10 μM compound; 68 targets
[4] = non-human primate regulatory toxicology studies; cited from earlier work
marble burying [5] = conditions: mice; ref 7a,d; cited from earlier work

Sequence of rat mGlu5 (P31424 21-1203): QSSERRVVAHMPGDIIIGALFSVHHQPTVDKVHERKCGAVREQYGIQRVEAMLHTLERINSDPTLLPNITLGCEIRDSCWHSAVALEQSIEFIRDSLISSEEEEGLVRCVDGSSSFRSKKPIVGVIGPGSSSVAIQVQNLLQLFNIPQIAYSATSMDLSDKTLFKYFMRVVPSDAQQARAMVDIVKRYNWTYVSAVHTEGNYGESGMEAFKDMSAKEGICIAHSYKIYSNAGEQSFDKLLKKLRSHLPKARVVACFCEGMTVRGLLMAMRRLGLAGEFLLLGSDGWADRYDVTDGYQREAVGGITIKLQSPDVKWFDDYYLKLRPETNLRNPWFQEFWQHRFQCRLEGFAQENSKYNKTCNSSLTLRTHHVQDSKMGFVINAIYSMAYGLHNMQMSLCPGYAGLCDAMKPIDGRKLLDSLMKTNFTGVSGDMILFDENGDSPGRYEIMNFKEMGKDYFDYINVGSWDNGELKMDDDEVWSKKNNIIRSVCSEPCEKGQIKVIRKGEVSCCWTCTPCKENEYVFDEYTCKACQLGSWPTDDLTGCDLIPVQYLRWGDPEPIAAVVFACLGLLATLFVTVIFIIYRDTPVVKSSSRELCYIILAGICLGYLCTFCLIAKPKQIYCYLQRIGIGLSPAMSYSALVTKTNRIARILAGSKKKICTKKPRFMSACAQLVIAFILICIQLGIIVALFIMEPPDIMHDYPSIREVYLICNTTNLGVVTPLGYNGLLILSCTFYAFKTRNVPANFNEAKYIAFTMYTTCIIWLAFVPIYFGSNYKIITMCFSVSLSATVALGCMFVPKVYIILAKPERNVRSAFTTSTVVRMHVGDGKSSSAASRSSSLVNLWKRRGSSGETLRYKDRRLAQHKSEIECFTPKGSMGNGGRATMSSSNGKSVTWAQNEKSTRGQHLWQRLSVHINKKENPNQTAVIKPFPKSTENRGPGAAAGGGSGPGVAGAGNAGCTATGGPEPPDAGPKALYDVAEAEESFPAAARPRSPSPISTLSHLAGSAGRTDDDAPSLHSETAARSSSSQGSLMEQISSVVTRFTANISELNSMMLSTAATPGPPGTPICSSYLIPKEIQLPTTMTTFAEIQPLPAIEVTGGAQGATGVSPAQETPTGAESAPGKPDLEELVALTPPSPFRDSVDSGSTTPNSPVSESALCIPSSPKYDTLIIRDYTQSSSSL

Compound	mGlu5 pIC50 (± SEM) (rat mGlu5)	also measured
O=C(Nc1cncc(Oc2cncc(F)c2)n1)c1cccc(Cl)c1F [Compound 42]	<4.5	
O=C(Nc1cncc(Oc2cncc(F)c2)n1)c1cc(F)cc(F)c1 [Compound 46]	<4.5	
O=C(Nc1cncc(Oc2cncnc2)n1)c1cc(Cl)ccn1 [Compound 68, 4-chloro-N-(6-(pyrimidin-5-yloxy)pyrazin-2-yl)picolinamide]		doses giving statistically significant inhibition of marble burying (marble burying [1]): greater than or equal to 10 mg/kg; HPV (hepatic portal vein) concentration [2]: 1.31 µM; brain concentration [2]: 1450 nM; plasma concentration [2]: 920 nM; activity against the other seven mGlus (the other seven mGlus): no detectable activity; significant responses (>50% inhibition of radioligand binding) in panel [3]: no significant responses were found
O=C(c1ccc(OC(F)F)c(C#Cc2ccccn2)c1)N1Cc2cccnc2C1 [GRN-529]		toxicology finding [4]: biliary epithelial hyperplasia
Cc1cccc(C#Cc2ccccc2)n1 [MPEP]		effect on marble burying (marble burying [5]): inhibit marble burying
CN1CC(=O)NC1=NC(=O)Nc1cccc(Cl)c1 [fenobam]		effect on marble burying (marble burying [5]): inhibit marble burying

Now from value to molecule, other results behind:

mGlu5 pIC50 (± SEM) (rat mGlu5)	Compound	also measured
<4.5	O=C(Nc1cncc(Oc2cncc(F)c2)n1)c1cc(Cl)cc(Cl)c1 [Compound 47]	
<4.5	COc1cc(OC)cc(C(=O)Nc2cncc(Oc3cncc(F)c3)n2)c1 [Compound 49]	
<4.5	N#Cc1cc(F)cc(C(=O)Nc2cncc(Oc3cncc(F)c3)n2)c1 [Compound 50]	
<4.5	O=C(Nc1cncc(Oc2cncc(F)c2)n1)c1cccnc1 [Compound 60]	
<4.5	O=C(Nc1cncc(Oc2cncc(F)c2)n1)c1cccnn1 [Compound 61]	
<4.5	O=C(Nc1cncc(Oc2cncc(F)c2)n1)c1ccncn1 [Compound 63]	
<4.5	Cc1ccc(C(=O)Nc2cncc(Oc3cncnc3)n2)s1 [Compound 65]	
